Measured values from ChEMBL document CHEMBL1152460, “Phenotypic characterization of resistant Val36 variants of hepatitis C virus NS3-4A serine protease” (Antimicrob Agents Chemother, 2008).

Legend:
Hepatitis C virus [1] = assay: Antiviral activity against HCV Con1-mADE replicon with NS3 serine protease V36M mutation in human HuH7 cells after 48 hrs by RNA replicon assay; assay type: functional, organism-based, Hepacivirus hominis; settings: subtype 1b Con1-mADE, Huh-7, 48 h
Outline: (§1)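 Stable genotype 1b Con1 subgenomic neo replicon cell lines carried three adaptive mutations. They were made by electroporating T7 runoff transcripts (ScaI-linearized template) into naive Huh-7 cells, selected with 0.5 mg/ml G418 and kept in 0.25 mg/ml. Mutations were confirmed by RT-PCR sequencing. EC50 came from a 48-h assay, at least three independent assays, mean ± SD. Fold change = variant mean EC50 / wild-type EC50.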

Hepatitis C virus [2] = assay: Antiviral activity against HCV Con1-mADE replicon with NS3 serine protease V36M/R155T double mutation in human HuH7 cells after 48 hrs by RNA replicon assay relative to wild type; assay type: functional, Hepacivirus hominis, subtype 1b Con1-mADE, Huh-7; outline: as §1
Hepatitis C virus [3] = assay: Antiviral activity against wild type Con1-mADE HCV replicon in human HuH7 cells after 48 hrs by RNA replicon assay; assay type: functional, organism-based, Hepacivirus hominis; settings: subtype 1b Con1-mADE, Huh-7, 48 h; outline: as §1
Hepatitis C virus [4] = assay: Antiviral activity against HCV Con1-mADE replicon with NS3 serine protease V36A mutation in human HuH7 cells after 48 hrs by RNA replicon assay; assay type: functional, organism-based, Hepacivirus hominis; settings: subtype 1b Con1-mADE, Huh-7, 48 h; outline: as §1
Hepatitis C virus [5] = assay: Antiviral activity against HCV Con1-mADE replicon with NS3 serine protease T54A mutation in human HuH7 cells after 48 hrs by RNA replicon assay relative to wild type
NS3 protease [6] = target: NS3 protease (Hepacivirus C, UniProt C1KIQ2, V36L); assay: Inhibition of HCV genotype 1a NS3 protease V36L mutant expressed in Escherichia coli BL21 (DE3); set-up: species or system Hepatitis C virus subtype 1a
Outline: (§2)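 NS3 protease domain (genotype 1a isolate 3201 or 1b isolate 3111) was expressed in E. coli BL21(DE3) with 5 h, 1 mM IPTG at 25°C, then purified by Talon and gel filtration. Enzyme was preincubated with 5 μM KK4A cofactor (10 min 25°C, 10 min 30°C), then inhibitor 60 min at 30°C, then 5 μM RET-S1 FRET substrate 20 min at 30°C. Substrate turnover was 10–20%. IC50(1 h) was fitted; 3–5 experiments, mean ± SD.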

Hepatitis C virus [7] = assay: Antiviral activity against HCV Con1-mADE replicon with NS3 serine protease V36M/A156T double mutation in human HuH7 cells after 48 hrs by RNA replicon assay relative to wild type; assay type: functional, Hepacivirus hominis, subtype 1b Con1-mADE, Huh-7
Outline: (§3)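 Stable HCV genotype 1b subgenomic replicon (Con1-mADE, neo) cell lines made by electroporating ScaI-linearized T7 runoff RNA into naïve Huh-7 cells; selected in 0.5 mg/ml G418, maintained in 0.25 mg/ml; NS3 substitutions confirmed by RT-PCR sequencing. EC50 from 48-h replicon RNA reduction assay, ≥3 independent experiments, mean ± SD; fold change = variant mean EC50 / wild-type mean EC50.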

Hepatitis C virus [8] = assay: Inhibition of wild type HCV genotype 1b NS3 protease expressed in Escherichia coli BL21 (DE3); set-up: species or system Hepatitis C virus subtype 1b
Outline: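 NS3 protease domain (genotype 1a isolate 3201 or 1b isolate 3111) induced 5 h with 1 mM IPTG at 25°C and purified by Talon affinity and gel filtration. Preincubated with 5 μM KK4A cofactor peptide, then with inhibitor 60 min at 30°C. Then 20 min at 30°C with 5 μM RET-S1 FRET depsipeptide, reading product release at 10–20% turnover. IC50(1 h) by curve fit; 3–5 independent experiments, mean ± SD.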

Hepatitis C virus [9] = assay: Antiviral activity against HCV Con1-mADE replicon with NS3 serine protease V36A/R155T double mutation in human HuH7 cells after 48 hrs by RNA replicon assay relative to wild type; assay type: functional, Hepacivirus hominis, subtype 1b Con1-mADE, Huh-7; outline: as §1
[10] = Inhibition of wild type HCV genotype 1a NS3 protease expressed in Escherichia coli BL21 (DE3) measured after 1 hr
Hepatitis C virus [11] = assay: Antiviral activity against HCV Con1-mADE replicon with NS3 serine protease V36M/R155K double mutation in human HuH7 cells after 48 hrs by RNA replicon assay; assay type: functional, organism-based, Hepacivirus hominis; settings: subtype 1b Con1-mADE, Huh-7, 48 h; outline: as §1
Hepatitis C virus [12] = assay: Inhibition of HCV genotype 1b NS3 protease V36A mutant expressed in Escherichia coli BL21 (DE3); set-up: species or system Hepatitis C virus subtype 1b; outline: as §2
Hepatitis C virus [13] = assay: Antiviral activity against HCV Con1-mADE replicon with NS3 serine protease V36A/R155K double mutation in human HuH7 cells after 48 hrs by RNA replicon assay relative to wild type; assay type: functional, Hepacivirus hominis, subtype 1b Con1-mADE, Huh-7; outline: as §1
Hepatitis C virus [14] = assay: Antiviral activity against HCV Con1-mADE replicon with NS3 serine protease V36A mutation in human HuH7 cells after 48 hrs by RNA replicon assay relative to wild type; assay type: functional, Hepacivirus hominis, subtype 1b Con1-mADE, Huh-7; outline: as §1
Hepatitis C virus [15] = assay: Antiviral activity against HCV Con1-mADE replicon with NS3 serine protease V36G mutation in human HuH7 cells after 48 hrs by RNA replicon assay relative to wild type; assay type: functional, Hepacivirus hominis, subtype 1b Con1-mADE, Huh-7; outline: as §3
Hepatitis C virus [16] = assay: Antiviral activity against HCV genotype 1 infected in patient assessed as log10 reduction in plasma HCV RNA level at 750 mg dosed every 8 hrs measured after 2 days; assay type: functional, Hepacivirus hominis
NS3 protease [17] = target: NS3 protease (Hepacivirus C, UniProt C1KIQ2, R155K/V36M); assay: Inhibition of HCV genotype 1a NS3 protease V36M/R155K double mutant expressed in Escherichia coli BL21 (DE3); set-up: species or system Hepatitis C virus subtype 1a; outline: as §2
NS3 protease [18] = target: NS3 protease (Hepacivirus C, UniProt C1KIQ2, V36M); assay: Inhibition of HCV genotype 1a NS3 protease V36M mutant expressed in Escherichia coli BL21 (DE3); set-up: species or system Hepatitis C virus subtype 1a; outline: as §2
Hepatitis C virus [19] = assay: Antiviral activity against HCV Con1-mADE replicon with NS3 serine protease V36L mutation in human HuH7 cells after 48 hrs by RNA replicon assay relative to wild type; assay type: functional, Hepacivirus hominis, subtype 1b Con1-mADE, Huh-7; outline: as §1
Hepatitis C virus [20] = assay: Antiviral activity against HCV Con1-mADE replicon with NS3 serine protease V36M/A156T double mutation in human HuH7 cells after 48 hrs by RNA replicon assay; assay type: functional, organism-based, Hepacivirus hominis; settings: subtype 1b Con1-mADE, Huh-7, 48 h; outline: as §1
Hepatitis C virus [21] = assay: Antiviral activity against HCV Con1-mADE replicon with NS3 serine protease V36A/R155K double mutation in human HuH7 cells after 48 hrs by RNA replicon assay; assay type: functional, organism-based, Hepacivirus hominis; settings: subtype 1b Con1-mADE, Huh-7, 48 h; outline: as §1
Hepatitis C virus [22] = assay: Antiviral activity against HCV Con1-mADE replicon with NS3 serine protease V36L mutation in human HuH7 cells after 48 hrs by RNA replicon assay; assay type: functional, organism-based, Hepacivirus hominis; settings: subtype 1b Con1-mADE, Huh-7, 48 h; outline: as §1
Hepatitis C virus [23] = assay: Antiviral activity against HCV Con1-mADE replicon with NS3 serine protease V36A/R155T double mutation in human HuH7 cells after 48 hrs by RNA replicon assay; assay type: functional, organism-based, Hepacivirus hominis; settings: subtype 1b Con1-mADE, Huh-7, 48 h; outline: as §1
Hepatitis C virus [24] = assay: Antiviral activity against HCV Con1-mADE replicon with NS3 serine protease V36M/R155K double mutation in human HuH7 cells after 48 hrs by RNA replicon assay relative to wild type; assay type: functional, Hepacivirus hominis, subtype 1b Con1-mADE, Huh-7; outline: as §1
Hepatitis C virus [25] = assay: Antiviral activity against HCV genotype 1 infected in patient assessed as logarithmic maximal reduction in plasma HCV RNA level at 750 mg dosed every 8 hrs measured after 14 days; assay type: functional, Hepacivirus hominis
Hepatitis C virus [26] = assay: Antiviral activity against HCV Con1-mADE replicon with NS3 serine protease V36A/T54A double mutation in human HuH7 cells after 48 hrs by RNA replicon assay; assay type: functional, organism-based, Hepacivirus hominis; settings: subtype 1b Con1-mADE, Huh-7, 48 h; outline: as §1
Hepatitis C virus [27] = assay: Antiviral activity against HCV Con1-mADE replicon with NS3 serine protease V36G mutation in human HuH7 cells after 48 hrs by RNA replicon assay; assay type: functional, organism-based, Hepacivirus hominis; settings: subtype 1b Con1-mADE, Huh-7, 48 h; outline: as §1
Hepatitis C virus [28] = assay: Antiviral activity against HCV Con1-mADE replicon with NS3 serine protease V36M mutation in human HuH7 cells after 48 hrs by RNA replicon assay relative to wild type; assay type: functional, Hepacivirus hominis, subtype 1b Con1-mADE, Huh-7; outline: as §1
Hepatitis C virus [29] = assay: Antiviral activity against HCV Con1-mADE replicon with NS3 serine protease V36A/T54A double mutation in human HuH7 cells after 48 hrs by RNA replicon assay relative to wild type; assay type: functional, Hepacivirus hominis, subtype 1b Con1-mADE, Huh-7; outline: as §3
Hepatitis C virus [30] = assay: Selectivity ratio of IC50 for HCV genotype 1b NS3 protease V36A mutant to IC50 for wild type HCV genotype 1b NS3 protease; set-up: species or system Hepatitis C virus subtype 1b
Outline: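 Purified genotype 1b NS3 protease domain (wild-type isolate 3111 or V36A), E. coli BL21(DE3)-expressed, preincubated with 5 μM KK4A cofactor peptide 10 min 25°C then 10 min 30°C; inhibitor 60 min 30°C; then 5 μM RET-S1 FRET depsipeptide 20 min 30°C, 10–20% turnover. IC50(1 h) fitted; fold change = variant/wild-type IC50, 3–5 independent experiments, mean ± SD.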

Hepatitis C virus [31] = assay: Antiviral activity against HCV Con1-mADE replicon with NS3 serine protease V36M/R155T double mutation in human HuH7 cells after 48 hrs by RNA replicon assay; assay type: functional, organism-based, Hepacivirus hominis; settings: subtype 1b Con1-mADE, Huh-7, 48 h; outline: as §1
Hepatitis C virus [32] = assay: Antiviral activity against HCV Con1-mADE replicon with NS3 serine protease T54A mutation in human HuH7 cells after 48 hrs by RNA replicon assay; settings: subtype 1b Con1-mADE, Huh-7, 48 h

Compound	EC50 (Hepatitis C virus [1]) [µM]	fold change (FC) (Hepatitis C virus [2])	EC50 (Hepatitis C virus [3]) [µM]	EC50 (Hepatitis C virus [4]) [µM]	fold change (FC) (Hepatitis C virus [9])	EC50 (Hepatitis C virus [11]) [µM]	fold change (FC) (Hepatitis C virus [13])	fold change (FC) (Hepatitis C virus [14])	fold change (FC) (Hepatitis C virus [19])	EC50 (Hepatitis C virus [21]) [µM]	EC50 (Hepatitis C virus [23]) [µM]	fold change (FC) (Hepatitis C virus [24])	fold change (FC) (Hepatitis C virus [28])	EC50 (Hepatitis C virus [31]) [µM]	EC50 (Hepatitis C virus [32]) [µM]	other results
CCC[C@H](NC(=O)[C@@H]1[C@H]2CCC[C@H]2CN1C(=O)[C@@H](NC(=O)[C@@H](NC(=O)c1cnccn1)C1CCCCC1)C(C)(C)C)C(=O)C(=O)NC1CC1 [TELAPREVIR]	3.4	>62	0.49	3.6	>62	30	40	7.4	2.2	20	> 30	62	7	> 30	3	fold change (FC) (Hepatitis C virus [5]): 6.3; IC50 (NS3 protease [6]): 0.13 µM; fold change (FC) (Hepatitis C virus [7]): >62; IC50 (Hepatitis C virus [8]): 0.063 µM; IC50 [10]: 0.05 µM; IC50 (Hepatitis C virus [12]): 0.23 µM; fold change (FC) (Hepatitis C virus [15]): 11.2; Activity (Hepatitis C virus [16]): 3; IC50 (NS3 protease [17]): 3.4 µM; IC50 (NS3 protease [18]): 0.27 µM; EC50 (Hepatitis C virus [20]): > 30 µM; EC50 (Hepatitis C virus [22]): 1.1 µM; Activity (Hepatitis C virus [25]): 4.65; EC50 (Hepatitis C virus [26]): 9.7 µM; EC50 (Hepatitis C virus [27]): 5.4 µM; fold change (FC) (Hepatitis C virus [29]): 20.1; fold change (FC) (Hepatitis C virus [30]): 3.6
NC(=O)c1ncn([C@@H]2O[C@H](CO)[C@@H](O)[C@H]2O)n1 [RIBAVIRIN]	33	0.6	58	43	0.7	41	0.6	0.8	0.4	36	42	0.7	0.6	36	22	–
